Measurements as given in ChEMBL document CHEMBL4715702, “Overcoming multidrug resistance by targeting mitochondria with NO-donating doxorubicins” (Bioorg Med Chem, 2016).
Calls of active or inactive are those of the source. The rule behind the calls is not given here.

What was measured:
[1] = system: H9c2; assay: Cardiotoxicity against rat H9c2 cells assessed as LDH release at 5 uM incubated for 24 hrs; type: toxicity, cell-based; conditions: h9c2, 24 h
Outline: (§1)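 Extracellular medium spun 12,000 × g 5 min; cells detached, sonicated in 82.3 mmol/L triethanolamine phosphate-HCl pH 7.6. LDH activity read in medium and lysate at 340 nm over 6 min, as µmol NADH oxidized/min/dish; extracellular LDH given as % of total dish activity. Compounds from DMSO stock, 5 µM final, 1% DMSO; controls 1% DMSO. Triplicate, mean ± SD.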

[2] = Prodrug release in doxrubicin-resistant human HT-29 cells assessed as increase in NO level by measuring induction of P-glycoprotein nitration in mitochondria at 5 uM incubated for 24 hrs by western blot analysis; conditions: ht-29, 24 h
Outline: (§2)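 Cells 24 h with 5 µmol/L compound. Mitochondrial extracts, 10 µg protein, run on SDS-PAGE and probed for Pgp, porin as loading control; nitration detected by Western blot with peroxidase secondary and chemiluminescence. Representative of three experiments.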

[3] = Prodrug release in human HT-29 cells assessed as increase in NO level by measuring induction of P-glycoprotein nitration in plasma membrane at 5 uM incubated for 24 hrs by western blot analysis; type: cell membranes, Cell membrane; conditions: ht-29, 24 h
Outline: (§3)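 Cells 24 h with 5 µmol/L compound. Plasma-membrane proteins isolated by surface biotinylation, 50 µg run on SDS-PAGE, probed for Pgp with pancadherin loading control; nitration detected by Western blot, peroxidase secondary and chemiluminescence. Representative of three experiments.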

[4] = Prodrug release in human HT-29 cells assessed as increase in NO level by measuring plasma membrane associated MRP1/BCRP nitration mediated drug uptake at 5 uM incubated for 24 hrs by spectrofluorometric analysis; type: ADME, cell membranes; conditions: ht-29, 24 h
Outline: (§4)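 Cells 24 h with 5 µmol/L compound; DOXO in whole-cell lysates measured fluorimetrically (ex 475/em 553 nm), cell-free blank subtracted, converted to nmol DOXO/mg protein by calibration curve. Triplicate, mean ± SD.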

[5] = Prodrug release in doxorubicin-resistant human HT-29 cells assessed as increase in NO level by measuring induction of P-glycoprotein nitration in plasma membrane at 5 uM incubated for 24 hrs by western blot analysis; type: cell membranes, Cell membrane; conditions: ht-29, 24 h; outline: as §3
[6] = Prodrug release in human HT-29 cells assessed as increase in NO level by measuring mitochondria associated MRP1/BCRP/P-gp nitration mediated drug uptake at 5 uM incubated for 24 hrs by spectrofluorometric analysis; type: ADME; conditions: ht-29, 24 h
Outline: (§5)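 Cells 24 h with 5 µmol/L compound; mitochondrial fractions isolated (porin check by immunoblot), DOXO measured fluorimetrically (ex 475/em 553 nm) with blank subtraction and calibration curve; expressed as nmol DOXO/mg mitochondrial protein. Triplicate, mean ± SD.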

[7] = system: HT-29; assay: Induction of apoptosis in human HT29 cells assessed as activation of caspase 3 using DEVD-AMC substrate at 5 uM incubated for 24 hrs by fluorescence based assay; type: functional, cell-based
Outline: (§6)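 Cells 24 h in 5 µmol/L compound or fresh medium, lysed in HEPES/KOH buffer pH 7.5. 20 µg lysate incubated 1 h at 37°C with 20 µmol/L LEHD-AMC (caspase 9) or DEVD-AMC (caspase 3) in HEPES/CHAPS/sucrose/DTT buffer pH 7.5. Stopped with ice-cold 0.1% TCA; AMC fluorescence ex 380/em 460 nm, converted to nmol AMC/µg protein via AMC standards. Triplicate.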

[8] = system: HT-29; assay: Induction of apoptosis in human HT29 cells assessed as activation of caspase 9 using LEHD-AMC substrate at 5 uM incubated for 24 hrs by fluorescence based assay; type: functional, cell-based; outline: as §6
[9] = Prodrug release in human HT-29 cells assessed as increase in NO level by measuring induction of P-glycoprotein nitration in mitochondria at 5 uM incubated for 24 hrs by western blot analysis; conditions: ht-29, 24 h; outline: as §2
[10] = Stability of the compound assessed as human serum esterase-mediated compound hydrolysis by measuring half life at 100 uM by RP-HPLC analysis; type: ADME, cell-free
Outline: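 Compound from 10 mM DMSO stock added to human male AB serum preheated to 37 °C, 100 µM final, incubated at 37 ± 0.5 °C. Aliquots deproteinized with acetonitrile/0.1% HCOOH, centrifuged, filtered. Parent and degradation products quantified by RP-HPLC (234 and 480 nm) against 1–100 µM calibration. At least triplicate.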

[11] = system: HT-29; assay: Upregulation of iNOS protein expression in human HT-29 cells; type: functional, cell-based
Outline: (§7)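 HT29 and HT29/dx cells incubated 24 h with compound or fresh medium; lysed in MLB buffer pH 7.5, sonicated, centrifuged 13,000 x g 10 min 4°C; iNOS detected in whole-cell lysate by Western blotting.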

[12] = Prodrug release in human HT-29 cells assessed as increase in NO level by measuring nitrite release at 5 uM incubated for 24 hrs by spectrophotometric analysis; type: ADME, cell-based; conditions: ht-29, 24 h
Outline: (§8)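 After 24 h culture with 5 µmol/L compound, medium mixed 1:1 with Griess reagent, 10 min 37°C in dark, absorbance 540 nm. Cell-free blank subtracted; nitrite expressed as nmol/mg cell protein. HT29/dx maintained in 200 nmol/L DOXO. Triplicate, mean ± SD (n = 3).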

[13] = system: HT-29; assay: Induction of apoptosis in doxorubicin-resistant human HT29 cells assessed as activation of caspase 3 using DEVD-AMC substrate at 5 uM incubated for 24 hrs by fluorescence based assay; type: functional, cell-based; outline: as §6
[14] = system: HT-29; assay: Cytotoxicity against human HT-29 cells assessed as LDH release at 5 uM incubated for 24 hrs; type: functional, cell-based; outline: as §1
[15] = Prodrug release in doxorubicin-resistant human HT-29 cells assessed as increase in NO level by measuring plasma membrane associated MRP1/BCRP nitration mediated drug uptake at 5 uM incubated for 24 hrs by spectrofluorometric analysis; type: ADME, cell membranes; conditions: ht-29, 24 h; outline: as §4
[16] = Prodrug release in doxorubicin-resistant human HT-29 cells assessed as increase in NO level by measuring nitrite release at 5 uM incubated for 24 hrs by spectrophotometric analysis; type: ADME, cell-based; conditions: ht-29, 24 h; outline: as §8
[17] = system: HT-29; assay: Upregulation of iNOS protein expression in doxorubicin-resistant human HT-29 cells; type: functional, cell-based; outline: as §7
[18] = system: HT-29; assay: Cytotoxicity against doxorubicin-resistant human HT-29 cells assessed as LDH release at 5 uM incubated for 24 hrs; type: functional, cell-based; outline: as §1
[19] = Prodrug release in doxorubicin-resistant human HT-29 cells assessed as increase in NO level by measuring mitochondria associated MRP1/BCRP/P-gp nitration mediated drug uptake at 5 uM incubated for 24 hrs by spectrofluorometric analysis; type: ADME; conditions: ht-29, 24 h; outline: as §5
[20] = system: HT-29; assay: Induction of apoptosis in doxorubicin-resistant human HT29 cells assessed as activation of caspase 9 using LEHD-AMC substrate at 5 uM incubated for 24 hrs by fluorescence based assay; type: functional, cell-based; outline: as §6

- Activity [2]: Active
- Activity [3]: Not Active
- Drug uptake [4]: Active
- Activity [5]: Not Active
- Drug uptake [6]: Active
- Activity [9]: Active
- half-life at 100 µM [10]: 21.7 h
- Drug metabolism [12]: Metabolite_Detected
- Drug uptake [15]: Active
- Drug metabolism [16]: Metabolite_Detected
- Drug uptake [19]: Active
SMILES: COc1cccc2c1C(=O)c1c(O)c3c(c(O)c1C2=O)C[C@@](O)(C(=O)COC(=O)C(C)(C)CO[N+](=O)[O-])C[C@@H]3O[C@H]1C[C@H](N)[C@H](O)[C@H](C)O1.Cl
- Activity [1]: Non-Toxic
- Activity [7]: Active
- Activity [8]: Active
- Activity [11]: Active
- Activity [13]: Active
- Activity [14]: Active
- Activity [17]: Active
- Activity [18]: Active
- Activity [20]: Active
